{"source": "paper PMC4091680", "about": "(Bioorganic & medicinal chemistry, 2014)", "key": {"[1]": {"tested_on": "tubulin (colchicine site)", "test": "Inhibition of [3H]colchicine binding to tubulin", "parameters": "species or system bovine", "conditions": "for Inhibition of colchicine binding % Inhibition ± SD: tubulin 1 µM, colchicine 5 µM", "method_in_brief": "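Purified bovine brain tubulin at 0.1 mg/mL (1.0 µM) was incubated 10 min at 37 °C with 5.0 µM [3H]colchicine, test compound, 5% (v/v) DMSO and 1.0 M glutamate. Reactions were stopped with 0 °C water, filtered through two stacked DEAE-cellulose filters and washed three times with ice-cold water. Filter-bound radiolabel was counted by liquid scintillation; % inhibition ± SD.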"}, "[2]": {"tested_on": "purified bovine brain tubulin", "test": "Tubulin polymerization assay", "assay_type": "biochemical"}, "HeLa cells [3]": {"tested_on": "HeLa cells", "test": "Flow cytometric cell cycle distribution, HeLa", "assay_type": "cell-based, human", "conditions": "24 h", "method_in_brief": "(§1)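 Per assay, 5×10^5 cells were exposed to test compound at several concentrations for 24 h. Cells were then collected, fixed in ice-cold 70% ethanol, lysed in buffer with RNase A and 0.1% Triton X-100, PI-stained and run on a flow cytometer. Phase distribution came from DNA histograms; means ± SEM of three independent experiments.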"}, "HL-60 cells [4]": {"tested_on": "HL-60 cells", "test": "Flow cytometric cell cycle distribution, HL-60", "assay_type": "cell-based, human", "conditions": "HL-60, 24 h", "method_in_brief": "as §1"}, "HeLa cells [5]": {"tested_on": "HeLa cells", "test": "Annexin-V/PI apoptosis assay, HeLa", "assay_type": "cell-based, human", "conditions": "24 or 48 h"}, "HL-60 cells [6]": {"tested_on": "HL-60 cells", "test": "Annexin-V/PI apoptosis assay, HL-60", "assay_type": "cell-based, human", "conditions": "HL-60, 24 or 48 h"}, "[7]": {"tested_on": "caspase-3 and PARP in HL-60 cells", "test": "Western blot analysis of caspase-3 and PARP", "assay_type": "cell-based, human", "conditions": "HL-60, 24 h and 48 h", "method_in_brief": "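HL-60 cells were treated with test compound at various concentrations and times, washed in ice-cold PBS and lysed on ice 30 min. Lysates were cleared at 15000 × g, 4 °C, 10 min. Per lane, 20 µg protein (BCA) was separated by SDS-PAGE (7.5–15%) and blotted to PVDF. Membranes were blocked with 5% BSA, probed overnight at 4 °C for caspase-3 and PARP, then with peroxidase secondaries and ECL. Reprobing for β-actin checked loading.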"}, "Raji": {"tested_on": "Raji", "test": "MTT cytotoxicity assay, Raji", "assay_type": "cell-based, human", "conditions": "48 h", "method_in_brief": "(§2)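 Cells grew in RPMI-1640 with 10% FBS, L-glutamine, penicillin and streptomycin at 37 °C, 5% CO2. They were seeded at 10,000/well overnight in 1% FBS medium, then treated 48 h with test compound at 0.1–125 µM; the solvent control was 0.1% DMSO. MTT (0.5 mg/mL final) was added for 4 h, formazan dissolved in DMSO, and absorbance read at 570 nm. Quadruplicates were taken as % of solvent control, IC50 from concentration–response curves.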"}, "HeLa": {"tested_on": "HeLa", "test": "MTT cytotoxicity assay, HeLa", "assay_type": "cell-based, human", "conditions": "48 h", "method_in_brief": "as §2"}}, "data": [{"smiles": "COc1ccc(/C=C\\c2cc(OC)c(OC)c(OC)c2)cc1O", "note": "[CA-4, combretastatin A-4]", "values": [{"measurement": "Inhibition of colchicine binding % Inhibition ± SD", "setting": "[1]; compound 1 µM", "result": "88 ± 0.3", "unit": "%"}, {"measurement": "Inhibition of colchicine binding % Inhibition ± SD", "setting": "[1]; compound 5 µM", "result": "98 ± 0.8", "unit": "%"}]}, {"smiles": "COc1ccc(OC)c(NC(=O)/C=C/c2c[nH]c3ccccc23)c1", "note": "[Compound 3b, (E)-N-(2,5-Dimethoxyphenyl)-3-(1H-indol-3-yl)acrylamide]", "values": [{"measurement": "antitubulin activity (in words)", "setting": "[2]", "result": "inactive"}]}, {"smiles": "COc1ccc(NC(=O)/C=C/c2c[nH]c3ccccc23)cc1OC", "note": "[Compound 3c, (E)-N-(3,4-Dimethoxyphenyl)-3-(1H-indol-3-yl)acrylamide]", "values": [{"measurement": "antitubulin activity (in words)", "setting": "[2]", "result": "inactive"}]}, {"smiles": "COc1cc(NC(=O)/C=C/c2c[nH]c3ccccc23)cc(OC)c1", "note": "[Compound 3d, (E)-N-(3,5-Dimethoxyphenyl)-3-(1H-indol-3-yl)acrylamide]", "values": [{"measurement": "antitubulin activity (in words)", "setting": "[2]", "result": "inactive"}]}, {"smiles": "COc1cc(NC(=O)/C=C/c2c[nH]c3ccccc23)cc(OC)c1OC", "note": "[Compound 3e, (E)-3-(1H-Indol-3-yl)-N-(3,4,5-trimethoxyphenyl)acrylamide]", "values": [{"measurement": "inhibition of [3H]colchicine binding (in words)", "setting": "[1]; compound 50 µM", "result": "Significant inhibition"}, {"measurement": "lowest concentration giving increase in G2/M phase cells", "setting": "HeLa cells [3]", "result": 10, "unit": "µM"}, {"measurement": "cells blocked in G2/M", "setting": "HeLa cells [3]; 15–30 µM", "result": "more than 80%"}, {"measurement": "lowest concentration giving increase in G2/M phase cells", "setting": "HL-60 cells [4]", "result": 10, "unit": "µM"}, {"measurement": "cells blocked in G2/M", "setting": "HL-60 cells [4]; 15–30 µM", "result": "> 60", "unit": "%"}, {"measurement": "annexin-V+/PI− and annexin-V+/PI+ fractions (apoptosis)", "setting": "HeLa cells [5]", "result": "concentration- and time-dependent increase"}, {"measurement": "annexin-V+/PI− and annexin-V+/PI+ fractions (apoptosis)", "setting": "HL-60 cells [6]", "result": "concentration- and time-dependent increase"}, {"measurement": "PARP cleavage", "setting": "[7]", "result": "cleavage of its substrate PARP"}, {"measurement": "caspase-3 activation (cleaved fragments)", "setting": "[7]", "result": "induced the activation of caspase-3"}]}, {"smiles": "COc1cc(CNC(=O)/C=C/c2c[nH]c3ccccc23)ccc1O", "note": "[Compound 3g, (E)-N-(4-Hydroxy-3-methoxybenzyl)-3-(1H-indol-3-yl)acrylamide]", "values": [{"measurement": "activity against Raji cells (in words)", "setting": "Raji", "result": "weak activity"}]}, {"smiles": "COc1cccc(CNC(=O)/C=C/c2c[nH]c3ccccc23)c1OC", "note": "[Compound 3h, (E)-N-(2,3-Dimethoxybenzyl)-3-(1H-indol-3-yl)acrylamide]", "values": [{"measurement": "activity against HeLa cells (in words)", "setting": "HeLa", "result": "weak activity"}]}, {"smiles": "COc1ccc(CNC(=O)/C=C/c2c[nH]c3ccccc23)c(OC)c1", "note": "[Compound 3i, (E)-N-(2,4-Dimethoxybenzyl)-3-(1H-indol-3-yl)acrylamide]", "values": [{"measurement": "activity against Raji cells (in words)", "setting": "Raji", "result": "weak activity"}]}]}
